Experimental data pooled from the literature.
Each line is one published result; the experiments were not run side by side.
Read-out: cell growth or viability

O=C(NO)c1ccc(CNc2nc3cccc(-c4ccc5c(c4)OCO5)n3n2)cc1  GI50 (CAKI-1; SRB): 660 nM
C=CC(=O)NC1CCN(c2ncc3ncnc(Nc4ccc(Oc5ccc6c(c5)ncn6C)c(C)c4)c3n2)CC1  EC50 (EFM-192A): 28.4 nM
Nc1ccc(/C=C/C(=O)N2CCc3c(oc4c(-c5ccc(F)cc5)cc(-c5ccc(C(=O)N6CCOCC6)nn5)cc34)C2)cn1  IC50 (ASPC1; CCK-8; 72 h): 870 nM
C=CC(=O)N1CCN(c2nc(=O)n(-c3c(C)ccnc3C(C)C)c3nc(-c4c(O)cccc4F)c(F)cc23)[C@@H](C)C1  IC50 (SW756; ATP luminescence): 111 nM
CCN1[C@@H](C(=O)NC23CCC(C(=O)O)(CC2)CC3)[C@H](c2cccc(Cl)c2F)[C@]2(C(=O)Nc3cc(Cl)ccc32)C12CCCCC2  GI50 (SW982; resazurin; 72 h): 157 nM
C=C(F)C(=O)N1CCN(c2nc(OC[C@@H]3CCCN3C)nc3c2CCN(c2cccc4cccc(Cl)c24)C3)C[C@@H]1CC#N  IC50 (ASPC1; ATP luminescence): 2010 nM
Cc1cc(/C=C/C#N)cc(C)c1Nc1ccnc(Nc2ccc(C#N)cc2)n1  IC50 (CNE-2; MTT; 48 h): 18700 nM
Nc1ccc(/C=C/C(=O)NCc2cc3cc(-c4ccc(C(=O)N5CCC(F)(F)CC5)cc4)cc(-c4ccc(F)cc4)c3o2)cn1  IC50 (ASPC1; CCK-8; 72 h): 440 nM
COc1cc2nc(N3CCN(C(=O)c4ccco4)CC3)nc(N)c2cc1OC  IC50 (CNE-2; MTT; 48 h): 34800 nM
CC1(C)CCC2(CC1)N[C@@H](C(=O)N[C@@H]1CC[C@@H](C(N)=O)OC1)[C@H](c1ccnc(Cl)c1F)[C@]21C(=O)Nc2cc(Cl)ccc21  GI50 (SW982; resazurin; 72 h): 21 nM
